Measured values taken from ChEMBL document CHEMBL1147710, “Synthesis of (2E)-3-{2-[(substituted benzyl)oxy]phenyl}acrylaldehydes as novel anti-inflammatory agents” (Bioorg Med Chem Lett, 2006).

How the values were obtained:
Neutrophil [1] = assay: Inhibition of PMA-induced superoxide formation in Sprague-Dawley rat neutrophil at 3 uM; format: functional
In short: (§1)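 Superoxide generation by rat (Sprague Dawley) neutrophils stimulated with PMA at 3 nM. Test range 1–30 µM. Readout is superoxide formed in nmol/10⁶ cells/30 min, with percent inhibition versus control. N = 3.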

Neutrophil [2] = assay: Formation of PMA-induced superoxide in Sprague-Dawley rat neutrophil at 3 uM per 10^6 cells after 30 min; format: functional; in short: as §1
Neutrophil [3] = assay: Formation of fMLP-induced superoxide in Sprague-Dawley rat neutrophil at 3 uM per 10^6 cells after 30 min; format: functional
In short: (§2)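 Rat (Sprague Dawley) neutrophils were stimulated with fMLP (0.3 µM) plus cytochalasin B (5 µg/mL). Superoxide formed was reported as nmol/10⁶ cells/30 min and percent inhibition versus control. IC50 was derived from the […] concentration series. N = 3.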

Neutrophil [4] = assay: Inhibition of PMA-induced superoxide formation in Sprague-Dawley rat neutrophil at 1 uM; format: functional; in short: as §1
Neutrophil [5] = assay: Inhibition of fMLP-induced superoxide formation in Sprague-Dawley rat neutrophil at 3 uM; format: functional; in short: as §2
Neutrophil [6] = assay: Inhibition of PMA-induced superoxide formation in Sprague-Dawley rat neutrophil at 10 uM; format: functional; in short: as §1
Neutrophil [7] = assay: Inhibition of fMLP-induced superoxide formation in Sprague-Dawley rat neutrophil; format: functional, cell-based; in short: as §2
Neutrophil [8] = assay: Formation of fMLP-induced superoxide in Sprague-Dawley rat neutrophil at 5 uM per 10^6 cells after 30 min; format: functional
Neutrophil [9] = assay: Formation of PMA-induced superoxide in Sprague-Dawley rat neutrophil at 1 uM per 10^6 cells after 30 min; format: functional; in short: as §1
Neutrophil [10] = assay: Formation of fMLP-induced superoxide in Sprague-Dawley rat neutrophil at 10 uM per 10^6 cells after 30 min; format: functional; in short: as §2
Neutrophil [11] = assay: Inhibition of fMLP-induced superoxide formation in Sprague-Dawley rat neutrophil at 5 uM; format: functional
Neutrophil [12] = assay: Inhibition of PMA-induced superoxide formation in Sprague-Dawley rat neutrophil; format: functional, cell-based; in short: as §1
Neutrophil [13] = assay: Inhibition of fMLP-induced superoxide formation in Sprague-Dawley rat neutrophil at 10 uM; format: functional; in short: as §2
Neutrophil [14] = assay: Inhibition of fMLP-induced superoxide formation in Sprague-Dawley rat neutrophil at 1 uM; format: functional; in short: as §2
Neutrophil [15] = assay: Inhibition of PMA-induced superoxide formation in Sprague-Dawley rat neutrophil at 30 uM; format: functional; in short: as §1
Neutrophil [16] = assay: Formation of fMLP-induced superoxide in Sprague-Dawley rat neutrophil at 1 uM per 10^6 cells after 30 min; format: functional; in short: as §2
Neutrophil [17] = assay: Formation of PMA-induced superoxide in Sprague-Dawley rat neutrophil at 10 uM per 10^6 cells after 30 min; format: functional; in short: as §1
Neutrophil [18] = assay: Formation of PMA-induced superoxide in Sprague-Dawley rat neutrophil at 30 uM per 10^6 cells after 30 min; format: functional; in short: as §1
Neutrophil [19] = assay: Formation of fMLP-induced superoxide in Sprague-Dawley rat neutrophil at 30 uM per 10^6 cells after 30 min; format: functional; in short: as §2
Neutrophil [20] = assay: Inhibition of fMLP-induced superoxide formation in Sprague-Dawley rat neutrophil at 30 uM; format: functional; in short: as §2
Neutrophil [21] = assay: Increase in cAMP level in Sprague-Dawley rat neutrophil; format: functional, cell-based
In short: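 Neutrophils were treated for 10 min with the indicated concentrations, with DMSO giving the basal level. Cellular cAMP was measured by enzyme immunoassay kit. Values are means SD of three experiments.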

CN1CCN(CCCN2c3ccccc3Sc3ccc(C(F)(F)F)cc32)CC1 [TRIFLUOPERAZINE]
inhibition at 3 µM (Neutrophil [1]): 55.4%
Activity (Neutrophil [2]): 3.4 nmol
Activity (Neutrophil [3]): 2.8 nmol
inhibition at 1 µM (Neutrophil [4]): 27.6%
inhibition at 3 µM (Neutrophil [5]): 1.7%
inhibition at 10 µM (Neutrophil [6]): 83.3%
IC50 (Neutrophil [7]): 6.6 µM
Activity (Neutrophil [8]): 2.1 nmol
Activity (Neutrophil [9]): 5.48 nmol
Activity (Neutrophil [10]): 0.54 nmol
inhibition at 5 µM (Neutrophil [11]): 24.2%
IC50 (Neutrophil [12]): 2.7 µM
inhibition at 10 µM (Neutrophil [13]): 79.5%

O=C/C=C/c1ccccc1OCc1ccc(Cl)c(Cl)c1
Activity (Neutrophil [3]): 2.03 nmol
inhibition at 3 µM (Neutrophil [5]): 29.4%
inhibition at 1 µM (Neutrophil [14]): 11.7%
inhibition at 30 µM (Neutrophil [15]): -51.1%
inhibition at 10 µM (Neutrophil [6]): 1.9%
IC50 (Neutrophil [7]): 4.3 µM
Activity (Neutrophil [10]): 0.6 nmol
Activity (Neutrophil [16]): 2.56 nmol
Activity (Neutrophil [17]): 7.77 nmol
Activity (Neutrophil [18]): 11.4 nmol
inhibition at 10 µM (Neutrophil [13]): 79.8%

COc1ccc(OCc2ccccc2Cl)c(/C=C/C=O)c1
Activity (Neutrophil [19]): 1.69 nmol
inhibition at 30 µM (Neutrophil [20]): 40.9%
inhibition at 30 µM (Neutrophil [15]): -26.9%
inhibition at 10 µM (Neutrophil [6]): -17.5%
Activity (Neutrophil [10]): 1.89 nmol
Activity (Neutrophil [17]): 8.94 nmol
Activity (Neutrophil [18]): 9.63 nmol
inhibition at 10 µM (Neutrophil [13]): 34.3%

COc1ccc(OCc2ccc(Cl)cc2)c(/C=C/C=O)c1
Activity (Neutrophil [19]): 1.9 nmol
inhibition at 30 µM (Neutrophil [20]): 33.4%
inhibition at 30 µM (Neutrophil [15]): -25.5%
inhibition at 10 µM (Neutrophil [6]): -23.3%
Activity (Neutrophil [10]): 2.1 nmol
Activity (Neutrophil [17]): 9.39 nmol
Activity (Neutrophil [18]): 9.55 nmol
inhibition at 10 µM (Neutrophil [13]): 27.1%

O=C/C=C/c1ccccc1OCc1ccccc1F
Activity (Neutrophil [19]): 0.35 nmol
inhibition at 30 µM (Neutrophil [20]): 87.6%
Activity (Neutrophil [3]): 1.48 nmol
inhibition at 3 µM (Neutrophil [5]): 47.5%
inhibition at 30 µM (Neutrophil [15]): -29.4%
inhibition at 10 µM (Neutrophil [6]): -24.1%
IC50 (Neutrophil [7]): 3.3 µM
Activity (Neutrophil [10]): 0.72 nmol
Activity (Neutrophil [17]): 9.45 nmol
Activity (Neutrophil [18]): 9.82 nmol
inhibition at 10 µM (Neutrophil [13]): 75.1%

O=C/C=C/c1ccccc1OCc1c(Cl)cccc1Cl
Activity (Neutrophil [19]): 1.54 nmol
inhibition at 30 µM (Neutrophil [20]): 46.8%
inhibition at 30 µM (Neutrophil [15]): -59.2%
inhibition at 10 µM (Neutrophil [6]): -50.6%
Activity (Neutrophil [10]): 1.71 nmol
Activity (Neutrophil [17]): 11.4 nmol
Activity (Neutrophil [18]): 12 nmol
inhibition at 10 µM (Neutrophil [13]): 40.3%

O=Cc1ccccc1OCc1ccccc1
Activity (Neutrophil [19]): 0.62 nmol
inhibition at 30 µM (Neutrophil [20]): 60.8%
Activity (Neutrophil [3]): 1.01 nmol
inhibition at 3 µM (Neutrophil [5]): 36.1%
IC50 (Neutrophil [7]): 15.6 µM
Activity (Neutrophil [10]): 0.86 nmol
Activity (Neutrophil [21]): Dose-dependent effect
inhibition at 10 µM (Neutrophil [13]): 40.6%

COc1ccc(OCc2ccc(Cl)cc2)c(/C=C/C=N/O)c1
Activity (Neutrophil [19]): 2.41 nmol
inhibition at 30 µM (Neutrophil [20]): 31.6%
inhibition at 30 µM (Neutrophil [15]): -132%
inhibition at 10 µM (Neutrophil [6]): -124%
Activity (Neutrophil [10]): 2.53 nmol
Activity (Neutrophil [17]): 11.9 nmol
Activity (Neutrophil [18]): 12.1 nmol
inhibition at 10 µM (Neutrophil [13]): 27.9%

COc1ccc(COc2ccccc2/C=C/C=O)cc1
Activity (Neutrophil [19]): 0.33 nmol
inhibition at 30 µM (Neutrophil [20]): 88.2%
Activity (Neutrophil [3]): 1.58 nmol
inhibition at 3 µM (Neutrophil [5]): 44.6%
inhibition at 30 µM (Neutrophil [15]): -22.2%
inhibition at 10 µM (Neutrophil [6]): -24.5%
IC50 (Neutrophil [7]): 3.8 µM
Activity (Neutrophil [10]): 0.81 nmol
Activity (Neutrophil [17]): 9.45 nmol
Activity (Neutrophil [18]): 9.28 nmol
inhibition at 10 µM (Neutrophil [13]): 71.3%

O=C/C=C/c1ccccc1OCc1ccccc1Cl
Activity (Neutrophil [19]): 0.29 nmol
inhibition at 30 µM (Neutrophil [20]): 89.7%
Activity (Neutrophil [3]): 1.69 nmol
inhibition at 3 µM (Neutrophil [5]): 40.1%
inhibition at 30 µM (Neutrophil [15]): -10.9%
inhibition at 10 µM (Neutrophil [6]): -30.1%
IC50 (Neutrophil [7]): 4.4 µM
Activity (Neutrophil [10]): 0.82 nmol
Activity (Neutrophil [17]): 9.86 nmol
Activity (Neutrophil [18]): 8.39 nmol
inhibition at 10 µM (Neutrophil [13]): 71.4%
